Source: ChEMBL document CHEMBL4811269, “Design, synthesis and antibacterial evaluation of novel C-11, C-9 or C-2'-substituted 3-O-descladinosyl-3-ketoclarithromycin derivatives” (Bioorg Med Chem Lett, 2021)
≈ marks a conversion by molar mass, not a printed value.

Columns and labels:
Staphylococcus aureus [1] = experiment: Antibacterial activity against methicillin-resistant Staphylococcus aureus ATCC 43300 by broth microdilution method; assay type: functional
Procedure, shortened: (§1)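 MIC by standard NCCLS broth microdilution against resistant S. aureus strains, reported in µg/mL. Clarithromycin and azithromycin were run alongside as references.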

Staphylococcus aureus [2] = experiment: Antibacterial activity against penicillin-resistant Staphylococcus aureus ATCC 31007 by broth microdilution method; assay type: functional; procedure, shortened: as §1
Streptococcus pneumoniae [3] = experiment: Antibacterial activity against erythromycin-resistant Streptococcus pneumoniae B1 by broth microdilution method; assay type: functional
Procedure, shortened: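 MIC by standard NCCLS broth microdilution, reported in µg/mL. The strain expresses the ermB gene. Clarithromycin and azithromycin were run alongside as references.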

Streptococcus pneumoniae [4] = experiment: Antibacterial activity against erythromycin-resistant Streptococcus pneumoniae AB11 by broth microdilution method; assay type: functional
Procedure, shortened: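 MIC by standard NCCLS broth microdilution, reported in µg/mL. The strain expresses the ermB and mefA genes. Clarithromycin and azithromycin were run alongside as references.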

Streptococcus pyogenes = experiment: Antibacterial activity against erythromycin-resistant Streptococcus pyogenes R1 by broth microdilution method; assay type: functional
Procedure, shortened: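 MIC by standard NCCLS broth microdilution, reported in µg/mL. The strain is a clinically isolated erythromycin-resistant strain. Clarithromycin and azithromycin were run alongside as references.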

Pseudomonas aeruginosa = experiment: Antibacterial activity against penicillin-susceptible Pseudomonas aeruginosa ATCC 27853 by broth microdilution method; assay type: functional
Procedure, shortened: (§2)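 MIC determined by standard broth microdilution per NCCLS recommendations, read as minimal inhibitory concentration in µg/mL. Standard ATCC strains tested alongside the other panel strains, with clarithromycin and azithromycin as reference agents.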

Staphylococcus aureus [5] = experiment: Antibacterial activity against erythromycin-susceptible Staphylococcus aureus ATCC 25923 by broth microdilution method; assay type: functional; procedure, shortened: as §2
Bacillus subtilis = experiment: Antibacterial activity against penicillin-susceptible Bacillus subtilis ATCC9372 by broth microdilution method; assay type: functional; procedure, shortened: as §2
[6] = Chemical stability of the compound in pH 7.4 phosphate solution after 24 hrs by HPLC analysis; assay type: physicochemical; conditions: buffer, pH 7.4, 24 h
Procedure, shortened: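 Compound held in phosphate solution (pH = 7.4) at 25 °C and monitored by HPLC over 24 h. Stability judged from change in peak area.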

Row | Structure (SMILES) | MIC (Staphylococcus aureus [1]) [µg/mL] | MIC (Staphylococcus aureus [2]) [µg/mL] | MIC (Streptococcus pneumoniae [3]) [µg/mL] | MIC (Streptococcus pneumoniae [4]) [µg/mL] | MIC (Streptococcus pyogenes) [µg/mL] | MIC (Pseudomonas aeruginosa) [µg/mL] | MIC (Staphylococcus aureus [5]) [µg/mL] | MIC (Bacillus subtilis) [µg/mL] | Stabilty [6]
1 | CO[C@]1(C)C[C@@H](C)[C@H](OC(=O)c2ccc(C)cc2)[C@H](C)CN(C)CCOC(=O)[C@H](C)C(=O)[C@H](C)[C@H]1O[C@@H]1O[C@H](C)C[C@H](N(C)C)[C@H]1OC(=O)c1ccc(C)cc1 | > 256 | > 256 | > 256 | > 256 | > 256 | > 128 | 128 (≈ 164 µM) | > 128 | Stable
2 | CO[C@]1(C)C[C@@H](C)[C@H](OC(=O)c2ccc(Cl)cc2)[C@H](C)CN(C)CCOC(=O)[C@H](C)C(=O)[C@H](C)[C@H]1O[C@@H]1O[C@H](C)C[C@H](N(C)C)[C@H]1OC(=O)c1ccc(Cl)cc1 | > 256 | > 256 | 128 (≈ 156 µM) | > 256 | > 256 | > 128 | 128 (≈ 156 µM) | > 128 | Stable
3 | CO[C@]1(C)C[C@@H](C)[C@H](OC(=O)c2ccccc2)[C@H](C)CN(C)CCOC(=O)[C@H](C)C(=O)[C@H](C)[C@H]1O[C@@H]1O[C@H](C)C[C@H](N(C)C)[C@H]1OC(=O)c1ccccc1 | > 256 | > 256 | > 256 | > 256 | > 256 | > 128 | 128 (≈ 170 µM) | > 128 | Stable
4 | CO[C@]1(C)C[C@@H](C)[C@H](OC(=O)c2cccc(C(F)(F)F)c2)[C@H](C)CN(C)CCOC(=O)[C@H](C)C(=O)[C@H](C)[C@H]1O[C@@H]1O[C@H](C)C[C@H](N(C)C)[C@H]1OC(=O)c1cccc(C(F)(F)F)c1 | > 256 | > 256 | > 256 | > 256 | > 256 | > 128 | 128 (≈ 144 µM) | > 128 | Stable
5 | CCc1ccc(C(=O)O[C@@H]2[C@H](C)CN(C)CCOC(=O)[C@H](C)C(=O)[C@H](C)[C@@H](O[C@@H]3O[C@H](C)C[C@H](N(C)C)[C@H]3OC(=O)c3ccc(CC)cc3)[C@](C)(OC)C[C@H]2C)cc1 | > 256 | > 256 | > 256 | > 256 | > 256 | > 128 | 64 (≈ 79.1 µM) | > 128 | –
6 | CO[C@]1(C)C[C@@H](C)[C@H](OC(=O)c2cccc([N+](=O)[O-])c2)[C@H](C)CN(C)CCOC(=O)[C@H](C)C(=O)[C@H](C)[C@H]1O[C@@H]1O[C@H](C)C[C@H](N(C)C)[C@H]1OC(=O)c1cccc([N+](=O)[O-])c1 | > 256 | > 256 | > 256 | > 256 | > 256 | > 128 | 128 (≈ 152 µM) | > 128 | –
